Calls of active or inactive are those of the source.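 The calls were made as follows, unless noted: active = viability loss from added drug above about 55%, and viability with drug at most 40%, in both replicates (limit read from the data, passing the limit was not always enough); inconclusive = both conditions met in only one replicate; inactive = neither replicate meets both conditions.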
What was measured:
[1] = reducers of endogenous Her2 protein level, primary screen, SKBR3 breast tumor cells, AlphaScreen, ATP viability (AID 461;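 active = Her2 level under about 52% in both replicate screens, with viability over 70% of control, limit read from the data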;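 as to Her2 level: lower value means less Her2 protein in the cells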;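 as to viability: percent of carrier control wells set as 100% viability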); conditions: 18-24 h, measured here: SKBR3 viability, ATP luminescence, at 10 µM
[2] = target: Receptor tyrosine-protein kinase erbB-2 (Homo sapiens) (UniProt P04626); assay: as above; conditions: 18-24 h, at 10 µM, stronger effect = lower value
Chain of Receptor tyrosine-protein kinase erbB-2 (Homo sapiens) (P04626 whole entry, looked up): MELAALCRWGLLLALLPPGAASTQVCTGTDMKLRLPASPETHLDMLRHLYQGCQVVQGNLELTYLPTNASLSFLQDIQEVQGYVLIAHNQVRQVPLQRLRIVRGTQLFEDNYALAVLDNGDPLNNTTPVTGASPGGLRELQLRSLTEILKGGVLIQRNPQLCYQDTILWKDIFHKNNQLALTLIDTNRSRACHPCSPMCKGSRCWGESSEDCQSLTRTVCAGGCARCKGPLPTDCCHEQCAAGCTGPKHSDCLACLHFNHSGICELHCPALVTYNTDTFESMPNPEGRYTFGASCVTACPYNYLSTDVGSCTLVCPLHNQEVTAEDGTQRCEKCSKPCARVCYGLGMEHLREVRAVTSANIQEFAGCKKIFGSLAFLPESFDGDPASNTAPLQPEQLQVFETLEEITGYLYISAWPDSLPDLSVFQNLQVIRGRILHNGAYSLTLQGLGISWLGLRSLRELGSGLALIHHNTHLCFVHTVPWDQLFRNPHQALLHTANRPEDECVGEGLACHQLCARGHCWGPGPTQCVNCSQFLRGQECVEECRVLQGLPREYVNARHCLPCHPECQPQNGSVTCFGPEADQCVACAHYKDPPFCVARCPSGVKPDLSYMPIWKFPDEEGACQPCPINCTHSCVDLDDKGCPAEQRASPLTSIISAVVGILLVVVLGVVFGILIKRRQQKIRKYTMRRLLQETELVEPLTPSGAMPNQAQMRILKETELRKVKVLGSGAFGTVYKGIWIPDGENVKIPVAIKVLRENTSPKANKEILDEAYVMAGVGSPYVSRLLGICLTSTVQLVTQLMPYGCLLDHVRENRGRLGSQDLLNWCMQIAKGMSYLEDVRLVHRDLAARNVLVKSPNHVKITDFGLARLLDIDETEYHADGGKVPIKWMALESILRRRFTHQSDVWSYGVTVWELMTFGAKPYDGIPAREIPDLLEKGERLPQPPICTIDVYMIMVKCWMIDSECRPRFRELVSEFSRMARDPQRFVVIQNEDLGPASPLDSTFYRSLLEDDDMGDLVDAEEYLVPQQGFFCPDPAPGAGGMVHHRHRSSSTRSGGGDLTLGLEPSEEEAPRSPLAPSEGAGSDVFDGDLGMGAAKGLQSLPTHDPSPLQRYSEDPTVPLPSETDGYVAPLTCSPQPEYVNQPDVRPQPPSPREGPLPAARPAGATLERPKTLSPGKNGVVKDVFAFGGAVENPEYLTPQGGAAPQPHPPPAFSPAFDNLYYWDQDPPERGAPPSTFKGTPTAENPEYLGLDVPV

[3] = SK-BR-3 cell growth inhibitors, pilot screen, 24 h, human (AID 572;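 active = viability at or below 10% of carrier control in both of two separate runs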;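 also: compound exposure lasted between 18 and 24 h rather than exactly 24 h; 100% = carrier-treated control wells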); conditions: SK-BR-3 viability, CellTiter-Glo luminescence, at 10 µM, stronger effect = lower value
[4] = reversal of MRP1-mediated doxorubicin resistance, pilot screen, H69AR cells, doxorubicin co-treatment (AID 601); conditions: CellTiter-Glo, 72 h, at 10 µM; for differential viability (reversal): stronger effect = higher value
[5] = 384-well plate pilot, post-Golgi transport modulator project, inhibition of yeast transport mutant growth (AID 636; in the data active = inhibition above about 31%); conditions: absorbance 615 nm, about 18 h, stronger effect = higher value
[6] = growth suppression of yeast trafficking mutant, preliminary HTS, modulators of trafficking downstream of Golgi apparatus project, 1536-format plate, OD 615 nm (AID 637; in the data active = inhibition above about 30%); conditions: yeast transport mutant growth, absorbance 615 nm, 18 h; stronger effect = higher value
[7] = HUVEC growth inhibition – cell-based, human, primary screen (AID 575;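 active = viability at or below 30% in both replicate assays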;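 also: 100% = median of untreated cell wells with 0.1% DMSO on each plate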); conditions: HUVEC proliferation, CellTiter-Glo luminescence, 72 h; at 10 µM; stronger effect = lower value
In short: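 Test system – primary HUVEC, no more than 12 passages · Dosing – one dose, 10 µM final, 0.1% DMSO · Times – 72 h treatment at 37 °C · Measured by – ATP-based CellTiter-Glo luminescent read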

[8] = growth inhibitors of H69AR lung tumor, primary screen, human, duplicate replicates (AID 580;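 active = viability at or under a set limit in both replicates, limit being median viability minus 3 SD, cut at about 48% in these data, passing the limit was not always enough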;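 also: 100% = mean luminescence of untreated wells and 0% = no signal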); conditions: H69AR lung tumor cells viability, ATP luminescence, 72 h; at 10 µM; stronger effect = lower value
[9] = H69AR cells + 2 uM doxorubicin, measured here: viability with 2 uM doxorubicin, stronger effect = lower value
[10] = H69AR cells, compound alone cytotoxicity

SMILES	viability [1]	Her2 level [2]	viability [3]	differential viability (reversal) ([4]; H69AR cells + 2 uM doxorubicin)	viability [4, 9]	viability [4, 10]	inhibition [5]	inhibition [6]	viability [7]	viability [8]
CC(=Nc1cccc(O)c1)c1sc2ccccc2c1O	103%	71.5% (inactive)	103% (inactive)	-38.1% (inactive)	92.5%	54.5%	-5.79% (inactive)	-3.33% (inactive)		
CCOc1ccccc1NC(=O)CSc1nnc2c(CC)c(C)nc(N)n12			104% (inactive)	-3.08% (inactive)	99.4%	96.3%	-5.81% (inactive)	-0.91% (inactive)	113% (inactive)	96.3% (inactive)
Cc1ccc(C)c(N(CC(=O)NC2CCCC2)C(=O)CCCC(=O)Nc2ccccn2)c1			99% (inactive)	13.7% (inactive)	87.8%	102%	-1.82% (inactive)	-2.95% (inactive)	81.6% (inactive)	102% (inactive)
CC(C)CC1NC(=O)N(CC(=O)N2CCN(S(=O)(=O)c3ccc(Cl)cc3)CC2)C1=O (stereo not given)			97% (inactive)	-19.2% (inactive)	116%	96.4%	0% (inactive)	5.83% (inactive)	91.7% (inactive)	96.4% (inactive)
CC1CN(CC(O)COc2ccccc2C(C)(C)C)CC(C)O1 (stereo not given)			130% (inactive)	-11.3% (inactive)	89.3%	78%	-0.26% (inactive)	0.49% (inactive)	114% (inactive)	78% (inactive)
CCc1nnc(SCC(=O)NC2CCCCC2)nc1CC			94% (inactive)	13.1% (inactive)	84.8%	97.9%	-4.29% (inactive)	-7.7% (inactive)	92.5% (inactive)	97.9% (inactive)
Cc1cc(C(C)(C)C)c(O)c(C)c1CC1=NCCN1			95% (inactive)	2.26% (inactive)	90.3%	92.5%	-9.04% (inactive)	-3.23% (inactive)	93.4% (inactive)	92.5% (inactive)
Cc1ccc2c(c1)nnn2C1CCN(C(=O)NC23CC4CC(CC(C4)C2)C3)CC1			72% (inactive)	8.39% (inactive)	83.7%	92.1%	-8.08% (inactive)	0.16% (inactive)	102% (inactive)	92.1% (inactive)
Cc1ccc(S(=O)(=O)NCC(=O)OCC(=O)Nc2ncc(Cl)cc2Cl)cc1			82% (inactive)	-16.6% (inactive)	116%	99.6%	-5.21% (inactive)	1.45% (inactive)	91.2% (inactive)	99.6% (inactive)
c1coc(CN(Cc2cccs2)Cc2nnnn2C2CCCCC2)c1			74% (inactive)	-4.73% (inactive)	80.4%	75.7%	-3.84% (inactive)	0% (inactive)	83.2% (inactive)	75.7% (inactive)
COc1ccc(C(=O)Nc2nc(C)c(C(=O)N(C)C)s2)cc1OC			70% (inactive)	10.6% (inactive)	84.3%	94.9%	-8.63% (inactive)	4.52% (inactive)	91% (inactive)	94.9% (inactive)
O=C(CN1CCCN(S(=O)(=O)c2ccc(F)cc2)CC1)Nc1ccccc1Br			84% (inactive)	-7.18% (inactive)	83.5%	76.3%	1.17% (inactive)	-1.48% (inactive)	87.7% (inactive)	76.3% (inactive)
CCOC(=O)C1C2C=CC3(CN(Cc4ccco4)C(=O)C13)O2 (stereo not given)			97% (inactive)	6.86% (inactive)	89.7%	96.5%	-6.99% (inactive)	1.45% (inactive)	95.6% (inactive)	96.5% (inactive)
COc1ccc(C2=CC(=O)OC3(CCCCC3)O2)cc1			97% (inactive)	-28.8% (inactive)	85.3%	56.5%	-9.18% (inactive)	7.42% (inactive)	93.2% (inactive)	56.5% (inactive)
COc1ccccc1OCCCn1c(=O)oc2ccccc21			154% (inactive)	11.9% (inactive)	86.3%	98.2%	-1.56% (inactive)	2.79% (inactive)	90.1% (inactive)	98.2% (inactive)
CCn1cnc2sc(C(=O)Nc3ccc4c(c3)OCO4)c(C)c2c1=O			107% (inactive)	11% (inactive)	83%	94%	-8% (inactive)	-5.27% (inactive)	96.2% (inactive)	94% (inactive)
CCN(CCCNC(=O)COc1cc(=O)n(CC)c2ccccc12)c1ccccc1			86% (inactive)	5.79% (inactive)	68.9%	74.7%	-5.32% (inactive)	-4.75% (inactive)	56.9% (inactive)	74.7% (inactive)
O=C(C1CCN(C2CC(=O)N(c3ccc(F)cc3)C2=O)CC1)N1CCOCC1 (stereo not given)			106% (inactive)	4.69% (inactive)	96.2%	101%	-1.43% (inactive)	4.43% (inactive)	105% (inactive)	101% (inactive)
C=CCNc1nnc(SC2CC(=O)N(c3ccc(OC)cc3)C2=O)s1 (stereo not given)			107% (inactive)	-8.79% (inactive)	111%	103%	-1.92% (inactive)	0.73% (inactive)	108% (inactive)	103% (inactive)
CCCCOC(=O)Nc1nccs1			101% (inactive)	1.28% (inactive)	101%	103%	-5.33% (inactive)	-3.27% (inactive)	107% (inactive)	103% (inactive)
O=C(Nc1ccon1)c1cc(-c2ccccc2)nc2ccccc12			91% (inactive)	-3.19% (inactive)	99.4%	96.2%	-5.95% (inactive)	-3.27% (inactive)	104% (inactive)	96.2% (inactive)
O=C1c2ccccc2C(=O)N1c1cccc(-c2nc3ccccc3o2)c1			114% (inactive)	7.94% (inactive)	103%	111%	-4.13% (inactive)	-3.09% (inactive)	72.5% (inactive)	111% (inactive)
CN(C)c1ccc(C2C3=C(CCCC3=O)OC3=C2C(=O)CCC3)cc1			90% (inactive)	2.78% (inactive)	89.7%	92.5%	-5.73% (inactive)	-2.18% (inactive)	97% (inactive)	92.5% (inactive)
CCC(C)(C)n1nnnc1C(c1cc2cc(C)ccc2[nH]c1=O)N1CCCC1 (stereo not given)			94% (inactive)	9.6% (inactive)	89%	98.6%	-4.55% (inactive)	4.26% (inactive)	98.7% (inactive)	98.6% (inactive)
CCOC(=O)N1CCC(n2c(=S)[nH]c3cc(OC)c(OC)cc3c2=O)CC1			114% (inactive)	-2.02% (inactive)	59.1%	57.1%	-4.16% (inactive)	-1.27% (inactive)	59.5% (inactive)	57.1% (inactive)

From PubChem BioAssay
